Active and inactive are the calls of the source. The rule behind the calls is not given here.
Tests used:
Rattus norvegicus [1] = experiment: Neurotoxicity in pilocarpine-induced status epilepticus Sprague-Dawley albino rat model assessed as minimal motor impairment at 300 mg/kg, ip after 0.25 hr by rotarod test; format: toxicity, organism-based; set-up: dose 300 mg/kg, route intraperitoneal; conditions: in vivo
Procedure, shortened: (§1)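 Rat pilocarpine status epilepticus model: test carbamate given at 0 or 30 min after the first observed Racine stage 3 motor seizure, which marks SE onset. Neurotoxicity was scored within the same model.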

Rattus norvegicus [2] = experiment: Neurotoxicity in pilocarpine-induced status epilepticus Sprague-Dawley albino rat model assessed as minimal motor impairment at 100 mg/kg, ip after 0.5 hrs by rotarod test; format: toxicity, organism-based; set-up: dose 100 mg/kg, route intraperitoneal; conditions: in vivo
Mus musculus [3] = experiment: Anticonvulsant activity in albino CF1 mouse assessed as protection against subcutaneous metrazol-induced seizures at 30 mg/kg, ip after 0.5 hrs; format: functional, organism-based; set-up: dose 30 mg/kg
Procedure, shortened: (§2)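 Mice dosed ip at 30, 100 or 300 mg/kg, then tested 0.5 h and 4 h after administration in the MES or scMet test. Protection was recorded as animals protected over animals tested. Neurotoxicity was recorded as motor impairment or sedation, as animals affected over animals tested.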

Rattus norvegicus [4] = experiment: Neurotoxicity in pilocarpine-induced status epilepticus Sprague-Dawley albino rat model assessed as minimal motor impairment at 100 mg/kg, ip after 0.25 hr by rotarod test; format: toxicity, organism-based; set-up: dose 100 mg/kg, route intraperitoneal; conditions: in vivo
Rattus norvegicus [5] = experiment: Neurotoxicity in pilocarpine-induced status epilepticus Sprague-Dawley albino rat model assessed as minimal motor impairment at 30 mg/kg, ip after 0.25 hr by rotarod test; format: toxicity, organism-based; set-up: dose 30 mg/kg, route intraperitoneal; conditions: in vivo; procedure, shortened: as §1
Rattus norvegicus [6] = experiment: Neurotoxicity in pilocarpine-induced status epilepticus Sprague-Dawley albino rat model assessed as minimal motor impairment at 300 mg/kg, ip after 2 hrs by rotarod test; format: toxicity, organism-based; set-up: dose 300 mg/kg, route intraperitoneal; conditions: in vivo; procedure, shortened: as §1
Rattus norvegicus [7] = experiment: Anticonvulsant activity in Sprague-Dawley albino rat assessed as protection against maximal electroshock-induced seizures at 30 mg/kg, po after 4 hrs; format: functional, organism-based; set-up: dose 30 mg/kg
Procedure, shortened: (§3)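 Rats dosed orally. Anti-MES protection was scored as animals protected over animals tested at each time after dosing. Neurotoxicity was scored as motor impairment or sedation, as animals affected over animals tested.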

Rattus norvegicus [8] = experiment: Anticonvulsant activity in Sprague-Dawley albino rat assessed as protection against maximal electroshock-induced seizures at 30 mg/kg, po after 2 hrs; format: functional, organism-based; set-up: dose 30 mg/kg; procedure, shortened: as §3
Mus musculus [9] = experiment: Anticonvulsant activity in albino CF1 mouse assessed as protection against maximal electroshock-induced seizures at 100 mg/kg, ip after 4 hrs; format: functional, organism-based; set-up: dose 100 mg/kg; procedure, shortened: as §2
Rattus norvegicus [10] = experiment: Neurotoxicity in pilocarpine-induced status epilepticus Sprague-Dawley albino rat model assessed as minimal motor impairment at 30 mg/kg, ip after 0.5 hrs by rotarod test; format: toxicity, organism-based; set-up: dose 30 mg/kg, route intraperitoneal; conditions: in vivo; procedure, shortened: as §1
Rattus norvegicus [11] = experiment: Neurotoxicity in pilocarpine-induced status epilepticus Sprague-Dawley albino rat model assessed as minimal motor impairment at 100 mg/kg, ip after 4 hrs by rotarod test; format: toxicity, organism-based; set-up: dose 100 mg/kg, route intraperitoneal; conditions: in vivo
Rattus norvegicus [12] = experiment: Neurotoxicity in pilocarpine-induced status epilepticus Sprague-Dawley albino rat model assessed as minimal motor impairment at 300 mg/kg, ip after 0.5 hrs by rotarod test; format: toxicity, organism-based; set-up: dose 300 mg/kg, route intraperitoneal; conditions: in vivo; procedure, shortened: as §1
Mus musculus [13] = experiment: Anticonvulsant activity in albino CF1 mouse assessed as protection against maximal electroshock-induced seizures at 300 mg/kg, ip after 4 hrs; format: functional, organism-based; set-up: dose 300 mg/kg; procedure, shortened: as §2
Rattus norvegicus [14] = experiment: Anticonvulsant activity in Sprague-Dawley albino rat assessed as protection against maximal electroshock-induced seizures at 30 mg/kg, po after 1 hr; format: functional, organism-based; set-up: dose 30 mg/kg; procedure, shortened: as §3
Rattus norvegicus [15] = experiment: Neurotoxicity in Sprague-Dawley albino rat assessed as minimal motor impairment at 30 mg/kg, po by rotarod test; format: toxicity, organism-based; set-up: dose 30 mg/kg, route oral; conditions: in vivo; procedure, shortened: as §3
Mus musculus [16] = experiment: Neurotoxicity in albino CF1 mouse assessed as minimal motor impairment at 30 mg/kg, ip after 4 hrs by rotarod test; format: toxicity, organism-based; set-up: dose 30 mg/kg, route intraperitoneal; conditions: in vivo; procedure, shortened: as §2
Mus musculus [17] = experiment: Anticonvulsant activity in albino CF1 mouse assessed as protection against subcutaneous metrazol-induced seizures at 300 mg/kg, ip after 4 hrs; format: functional, organism-based; set-up: dose 300 mg/kg; procedure, shortened: as §2
Rattus norvegicus [18] = experiment: Neurotoxicity in pilocarpine-induced status epilepticus Sprague-Dawley albino rat model assessed as minimal motor impairment at 30 mg/kg, ip after 1 hr by rotarod test; format: toxicity, organism-based; set-up: dose 30 mg/kg, route intraperitoneal; conditions: in vivo; procedure, shortened: as §1
Mus musculus [19] = experiment: Neurotoxicity in albino CF1 mouse assessed as minimal motor impairment at 300 mg/kg, ip after 4 hrs by rotarod test; format: toxicity, organism-based; set-up: dose 300 mg/kg, route intraperitoneal; conditions: in vivo; procedure, shortened: as §2
Mus musculus [20] = experiment: Anticonvulsant activity in albino CF1 mouse assessed as protection against subcutaneous metrazol-induced seizures at 100 mg/kg, ip after 0.5 hrs; format: functional, organism-based; set-up: dose 100 mg/kg; procedure, shortened: as §2
Mus musculus [21] = experiment: Neurotoxicity in albino CF1 mouse assessed as minimal motor impairment at 100 mg/kg, ip after 0.5 hrs by rotarod test; format: toxicity, organism-based; set-up: dose 100 mg/kg, route intraperitoneal; conditions: in vivo; procedure, shortened: as §2
Rattus norvegicus [22] = experiment: Neurotoxicity in pilocarpine-induced status epilepticus Sprague-Dawley albino rat model assessed as minimal motor impairment at 300 mg/kg, ip after 4 hrs by rotarod test; format: toxicity, organism-based; set-up: dose 300 mg/kg, route intraperitoneal; conditions: in vivo; procedure, shortened: as §1
Mus musculus [23] = experiment: Anticonvulsant activity in albino CF1 mouse assessed as protection against subcutaneous metrazol-induced seizures at 300 mg/kg, ip after 0.5 hrs; format: functional, organism-based; set-up: dose 300 mg/kg; procedure, shortened: as §2
Rattus norvegicus [24] = experiment: Neurotoxicity in pilocarpine-induced status epilepticus Sprague-Dawley albino rat model assessed as minimal motor impairment at 30 mg/kg, ip after 2 hrs by rotarod test; format: toxicity, organism-based; set-up: dose 30 mg/kg, route intraperitoneal; conditions: in vivo; procedure, shortened: as §1
Mus musculus [25] = experiment: Anticonvulsant activity in albino CF1 mouse assessed as protection against subcutaneous metrazol-induced seizures at 30 mg/kg, ip after 4 hrs; format: functional, organism-based; set-up: dose 30 mg/kg; procedure, shortened: as §2
Rattus norvegicus [26] = experiment: Neurotoxicity in pilocarpine-induced status epilepticus Sprague-Dawley albino rat model assessed as minimal motor impairment at 30 mg/kg, ip after 4 hrs by rotarod test; format: toxicity, organism-based; set-up: dose 30 mg/kg, route intraperitoneal; conditions: in vivo; procedure, shortened: as §1
Rattus norvegicus [27] = experiment: Neurotoxicity in pilocarpine-induced status epilepticus Sprague-Dawley albino rat model assessed as minimal motor impairment at 300 mg/kg, ip after 1 hr by rotarod test; format: toxicity, organism-based; set-up: dose 300 mg/kg, route intraperitoneal; conditions: in vivo; procedure, shortened: as §1
Mus musculus [28] = experiment: Anticonvulsant activity in albino CF1 mouse assessed as protection against subcutaneous metrazol-induced seizures at 100 mg/kg, ip after 4 hrs; format: functional, organism-based; set-up: dose 100 mg/kg; procedure, shortened: as §2
Rattus norvegicus [29] = experiment: Neurotoxicity in pilocarpine-induced status epilepticus Sprague-Dawley albino rat model assessed as minimal motor impairment at 100 mg/kg, ip after 2 hrs by rotarod test; format: toxicity, organism-based; set-up: dose 100 mg/kg, route intraperitoneal; conditions: in vivo
Mus musculus [30] = experiment: Neurotoxicity in albino CF1 mouse assessed as minimal motor impairment at 300 mg/kg, ip after 0.5 hrs by rotarod test; format: toxicity, organism-based; set-up: dose 300 mg/kg, route intraperitoneal; conditions: in vivo; procedure, shortened: as §2
Mus musculus [31] = experiment: Anticonvulsant activity in albino CF1 mouse assessed as protection against maximal electroshock-induced seizures at 30 mg/kg, ip after 4 hrs; format: functional, organism-based; set-up: dose 30 mg/kg; procedure, shortened: as §2
Mus musculus [32] = experiment: Neurotoxicity in albino CF1 mouse assessed as minimal motor impairment at 100 mg/kg, ip after 4 hrs by rotarod test; format: toxicity, organism-based; set-up: dose 100 mg/kg, route intraperitoneal; conditions: in vivo; procedure, shortened: as §2
Mus musculus [33] = experiment: Anticonvulsant activity in albino CF1 mouse assessed as protection against maximal electroshock-induced seizures at 300 mg/kg, ip after 0.5 hrs; format: functional, organism-based; set-up: dose 300 mg/kg; procedure, shortened: as §2
Mus musculus [34] = experiment: Neurotoxicity in albino CF1 mouse assessed as minimal motor impairment at 30 mg/kg, ip after 0.5 hrs by rotarod test; format: toxicity, organism-based; set-up: dose 30 mg/kg, route intraperitoneal; conditions: in vivo; procedure, shortened: as §2
Mus musculus [35] = experiment: Anticonvulsant activity in albino CF1 mouse assessed as protection against maximal electroshock-induced seizures at 30 mg/kg, ip after 0.5 hrs; format: functional, organism-based; set-up: dose 30 mg/kg; procedure, shortened: as §2
Rattus norvegicus [36] = experiment: Anticonvulsant activity in Sprague-Dawley albino rat assessed as protection against maximal electroshock-induced seizures at 30 mg/kg, po after 15 mins; format: functional, organism-based; set-up: dose 30 mg/kg; procedure, shortened: as §3
Rattus norvegicus [37] = experiment: Anticonvulsant activity in Sprague-Dawley albino rat assessed as protection against maximal electroshock-induced seizures at 30 mg/kg, po after 30 mins; format: functional, organism-based; set-up: dose 30 mg/kg; procedure, shortened: as §3
Mus musculus [38] = experiment: Anticonvulsant activity in albino CF1 mouse assessed as protection against maximal electroshock-induced seizures at 100 mg/kg, ip after 0.5 hrs; format: functional, organism-based; set-up: dose 100 mg/kg; procedure, shortened: as §2
Rattus norvegicus [39] = experiment: Anticonvulsant activity in ip dosed Sprague-Dawley albino rat assessed as protection against pilocarpine-induced status epilepticus after 0.5 hrs; format: functional
Procedure, shortened: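 Pilocarpine status epilepticus model in rats. Number and severity of convulsive seizures were observed behaviourally.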

SMILES | Activity (Rattus norvegicus [1]) | Activity (Rattus norvegicus [2]) | Activity (Mus musculus [3]) | Activity (Rattus norvegicus [4]) | Activity (Rattus norvegicus [5]) | Activity (Rattus norvegicus [6]) | Activity (Mus musculus [9]) | Activity (Mus musculus [13]) | Activity (Mus musculus [16]) | Activity (Mus musculus [17]) | Activity (Mus musculus [19]) | Activity (Mus musculus [20]) | Activity (Mus musculus [23]) | Activity (Mus musculus [25]) | Activity (Mus musculus [28]) | Activity (Mus musculus [31]) | Activity (Mus musculus [32]) | Activity (Mus musculus [33]) | Activity (Mus musculus [34]) | Activity (Mus musculus [35]) | also measured
CC(COC(N)=O)CC(C)(C)C (racemic) | Toxic | Toxic | inactive | Toxic | Non-toxic | Toxic | inactive | Active | Non-toxic | inactive | Non-toxic | inactive | Active | inactive | inactive | inactive | Non-toxic | Active | Non-toxic | inactive | Activity (Rattus norvegicus [7]): inactive; Activity (Rattus norvegicus [8]): inactive; Activity (Rattus norvegicus [10]): Non-toxic; Activity (Rattus norvegicus [11]): Non-toxic; Activity (Rattus norvegicus [12]): Toxic; Activity (Rattus norvegicus [14]): inactive; Activity (Rattus norvegicus [15]): Non-toxic; Activity (Rattus norvegicus [18]): Non-toxic; Activity (Mus musculus [21]): Non-toxic; Activity (Rattus norvegicus [22]): Non-toxic; Activity (Rattus norvegicus [24]): Non-toxic; Activity (Rattus norvegicus [26]): Non-toxic; Activity (Rattus norvegicus [27]): Toxic; Activity (Rattus norvegicus [29]): Non-toxic; Activity (Mus musculus [30]): Toxic
CCCC(COC(N)=O)C(C)CC (racemic) | Non-toxic | Toxic | inactive | Toxic | Toxic | Non-toxic | inactive | Active | Non-toxic | inactive | Non-toxic | inactive | Active | inactive | inactive | inactive | Non-toxic | Active | Non-toxic | inactive | Activity (Rattus norvegicus [7]): inactive; Activity (Rattus norvegicus [8]): inactive; Activity (Rattus norvegicus [36]): inactive; Activity (Rattus norvegicus [10]): Toxic; Activity (Rattus norvegicus [11]): Non-toxic; Activity (Rattus norvegicus [12]): Non-toxic; Activity (Rattus norvegicus [14]): inactive; Activity (Rattus norvegicus [15]): Non-toxic; Activity (Rattus norvegicus [18]): Toxic; Activity (Rattus norvegicus [37]): inactive; Activity (Rattus norvegicus [22]): Non-toxic; Activity (Rattus norvegicus [24]): Toxic; Activity (Rattus norvegicus [26]): Toxic; Activity (Rattus norvegicus [27]): Non-toxic; Activity (Rattus norvegicus [29]): Non-toxic
CCCC(CCC)COC(=O)NC1CCCCC1 |  |  | inactive |  |  |  | inactive | inactive | Non-toxic | inactive | Non-toxic | inactive | inactive | inactive | inactive | inactive | Non-toxic | inactive | Non-toxic | inactive | Activity (Mus musculus [38]): inactive
NC(=O)N1c2ccccc2C=Cc2ccccc21 [CARBAMAZEPINE] |  |  |  |  |  |  |  |  |  |  |  |  |  |  |  |  |  |  |  |  | ED50 (Rattus norvegicus [39]): 50 mg/kg
